In ChEMBL document CHEMBL3397043, “Synthesis, anticandidal activity of N(3)-(4-methoxyfumaroyl)-(S)-2,3-diaminopropanoic amide derivatives--novel inhibitors of glucosamine-6-phosphate synthase” (Eur J Med Chem, 2015):
pIC50: −log10 of the molar value.

Legend:
Staphylococcus aureus = assay: Antimicrobial activity against Staphylococcus aureus ATCC 29213 assessed as growth inhibition serial 2-fold dilution microtitre plate method; format: functional
Summary of the method: (§1)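 Bacterial MIC in Mueller Hinton Broth 2 (acid casein hydrolysate, beef extract, starch), pH 7.3. Growth was compared with control cultures and read on a microplate reader.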

Pseudomonas aeruginosa = assay: Antimicrobial activity against Pseudomonas aeruginosa ATCC 2756 assessed as growth inhibition serial 2-fold dilution microtitre plate method; format: functional; summary of the method: as §1
Escherichia coli = assay: Antimicrobial activity against Escherichia coli PCM 2560 assessed as growth inhibition serial 2-fold dilution microtitre plate method; format: functional; summary of the method: as §1
Bacillus subtilis = assay: Antimicrobial activity against Bacillus subtilis ATCC 9372 assessed as growth inhibition serial 2-fold dilution microtitre plate method; format: functional; summary of the method: as §1
[1] = Inhibition of Candida albicans glucosamine-6-phosphate synthase assessed as glucosamine-6-phosphate by Elson-Morgan method
Summary of the method: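 Enzyme source: cell-free extract of C. albicans GlcN-6-P synthase overproduced in E. coli. Incubated 37 °C for 30 min, stopped by 100 °C for 1 min. GlcN-6-P measured by modified Elson-Morgan. IC50 is the concentration giving 50% inhibition.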

[2] = Binding affinity to immobilized artificial membrane PC DD2 (unknown origin) by UV/Vis detector model
Summary of the method: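 HPLC on an IAM PC DD2 column (3 cm × 4.6 mm, 300 Å pores). Mobile phase 0.1 M phosphate buffer pH 7.2 at 1 mL/min, UV detection at 254 nm. Dead time t0 taken from citric acid retention. Capacity factor k'IAM = (tr − t0)/t0, reported as log k'IAM.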

Candida parapsilosis = assay: Antimicrobial activity against Candida parapsilosis DSM 5784 assessed as growth inhibition serial 2-fold dilution microtitre plate method; format: functional; details: Lodderomyces parapsilosis
Summary of the method: (§2)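 MIC by serial 2-fold broth dilution in microtitre plates. Medium was YNB with ammonium sulfate as nitrogen source, pH 5.0. Growth was compared with control cultures and read on a microplate reader.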

Candida albicans = assay: Antimicrobial activity against Candida albicans ATCC 10231 assessed as growth inhibition serial 2-fold dilution microtitre plate method; format: functional; summary of the method: as §2
Nakaseomyces glabratus = assay: Antimicrobial activity against Candida glabrata DSM 11226 assessed as growth inhibition serial 2-fold dilution microtitre plate method; format: functional; summary of the method: as §2
[3] = tested on: Staphylococcus epidermidis; assay: Antimicrobial activity against Staphylococcus epidermidis PCM 2118 assessed as growth inhibition serial 2-fold dilution microtitre plate method; format: functional; summary of the method: as §1

MIC (Staphylococcus aureus)	MIC (Pseudomonas aeruginosa)	MIC (Escherichia coli)	MIC (Bacillus subtilis)	pIC50 [1]	log K [2]	MIC (Candida parapsilosis)	MIC (Candida albicans)	MIC (Nakaseomyces glabratus)	MIC [3]	Structure (SMILES)
> 1020 µg/mL	> 1020 µg/mL	> 1020 µg/mL	> 1020 µg/mL	2.54	0.118	> 1020 µg/mL	512 µg/mL	> 1020 µg/mL	> 1020 µg/mL	COC(=O)/C=C/C(=O)NC[C@H](N)C(=O)N(C)C.Cl
> 1020 µg/mL	> 1020 µg/mL	> 1020 µg/mL	> 1020 µg/mL	3.90	-0.193	> 1020 µg/mL	32 µg/mL	> 1020 µg/mL	> 1020 µg/mL	CNC(=O)[C@@H](N)CNC(=O)/C=C/C(=O)OC.Cl
> 2000 µg/mL	> 2000 µg/mL	> 2000 µg/mL	> 2000 µg/mL	5.39	-0.812	> 2000 µg/mL	> 2000 µg/mL	> 2000 µg/mL	> 2000 µg/mL	COC(=O)/C=C/C(=O)NC[C@H](N)C(=O)O
> 1020 µg/mL	> 1020 µg/mL	> 1020 µg/mL	> 1020 µg/mL	4.09	-0.362	> 1020 µg/mL	4 µg/mL	> 1020 µg/mL	> 1020 µg/mL	COC(=O)/C=C/C(=O)NC[C@H](N)C(N)=O.Cl
